Assay results of several laboratories.
Protocols differ between the studies behind these lines.
CA9: Carbonic anhydrase 9 (CA9, Homo sapiens, UniProt Q16790)
PADI4: Protein-arginine deiminase type-4 (PADI4, Homo sapiens, UniProt Q9UM07)

Nc1nc2c(ncn2[C@@H]2O[C@H](COP(=O)(O)O)[C@@H](O)[C@H]2O)c(=O)[nH]1 — Kd (GUK1 (Homo sapiens, UniProt Q16774); binding, ITC): 39 µM
COc1ccc(-n2cc(CNC(=O)c3ccc(=O)oc3)nn2)cc1 — Ki (CA9; enzyme activity, inhibitor, stopped-flow): 23.5 µM
N=C(CCl)NCCC[C@H](NC(=O)c1ccc2ccc(O)cc2c1)C(=O)NCc1ccccc1 — IC50 (PADI4; enzyme activity, inhibitor, fluorescence; with preincubation): 0.204 µM
O=C(O)CCc1ccccc1 — Kd (Inward rectifier potassium channel 2 (KCNJ2, Homo sapiens, UniProt P63252); binding, MST): 2110 µM
NC(=O)c1cccnc1 — Ki (ART1 (Homo sapiens, UniProt P52961); enzyme activity, inhibitor, fluorescence): 8300 µM
Cc1c(Cl)c(=O)oc2cc(OCCCCSC#N)ccc12 — Ki (CA9; enzyme activity, inhibitor, stopped-flow): 0.0781 µM
Cc1cc(C)nc(Nc2ccc(C(=O)N[C@@H](CCCNC(=N)CCl)C(=O)NCc3ccccc3)cn2)c1 — IC50 (PADI4; enzyme activity, inhibitor, fluorescence; with preincubation): 1.02 µM
O=C(NCc1cn(-c2ccc([N+](=O)[O-])cc2)nn1)c1ccc(=O)oc1 — Ki (CA9; enzyme activity, inhibitor, stopped-flow): 7.5 µM
N=C(CCl)NCCC[C@H](NC(=O)c1ccc2cc(B(O)O)ccc2c1)C(=O)NCc1ccccc1 — IC50 (PADI4; enzyme activity, inhibitor, fluorescence; with preincubation): 0.36 µM
N#CSCc1cc(=O)oc2cc(O)ccc12 — Ki (CA9; enzyme activity, inhibitor, stopped-flow): 0.0274 µM
